Results as given in ChEMBL document CHEMBL4715787, “Radiofluorinated N-Octanoyl Dopamine ([F]F-NOD) as a Tool To Study Tissue Distribution and Elimination of NOD in Vitro and in Vivo” (J Med Chem, 2016).
Each block holds one compound with its values, some of them ahead of it. Active and inactive are the calls of the source. The rule behind the calls is not given here.

What was measured:
[1] = Redox activity of compound assessed as quenching of luminescence by horseradish peroxidase coupled luminol assay; format: physicochemical
How it was run: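 Peroxidase-luminol chemiluminescence: serial dilutions in water added to mix of 2.5 mM luminol, 0.9 mM p-coumaric acid and H2O2, with HRP; quenching read immediately on a plate reader. Expressed relative to compound-free control; at least three independent measurements per concentration; EC50 from concentration–response; ANOVA with LSD post-hoc.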

[2] = molecular target: Transient receptor potential cation channel subfamily V member 1 (Rattus norvegicus) (UniProt O35433); experiment: (§1) Activation of rat TRPV1 transfected in HEK293 cells assessed as increase in calcium influx in presence of capsaicin by FURA-2-AM dye based fluorescence assay; format: cell-based; details: filed as activator
Transient receptor potential cation channel subfamily V member 1 (Rattus norvegicus), sequence (O35433 whole entry): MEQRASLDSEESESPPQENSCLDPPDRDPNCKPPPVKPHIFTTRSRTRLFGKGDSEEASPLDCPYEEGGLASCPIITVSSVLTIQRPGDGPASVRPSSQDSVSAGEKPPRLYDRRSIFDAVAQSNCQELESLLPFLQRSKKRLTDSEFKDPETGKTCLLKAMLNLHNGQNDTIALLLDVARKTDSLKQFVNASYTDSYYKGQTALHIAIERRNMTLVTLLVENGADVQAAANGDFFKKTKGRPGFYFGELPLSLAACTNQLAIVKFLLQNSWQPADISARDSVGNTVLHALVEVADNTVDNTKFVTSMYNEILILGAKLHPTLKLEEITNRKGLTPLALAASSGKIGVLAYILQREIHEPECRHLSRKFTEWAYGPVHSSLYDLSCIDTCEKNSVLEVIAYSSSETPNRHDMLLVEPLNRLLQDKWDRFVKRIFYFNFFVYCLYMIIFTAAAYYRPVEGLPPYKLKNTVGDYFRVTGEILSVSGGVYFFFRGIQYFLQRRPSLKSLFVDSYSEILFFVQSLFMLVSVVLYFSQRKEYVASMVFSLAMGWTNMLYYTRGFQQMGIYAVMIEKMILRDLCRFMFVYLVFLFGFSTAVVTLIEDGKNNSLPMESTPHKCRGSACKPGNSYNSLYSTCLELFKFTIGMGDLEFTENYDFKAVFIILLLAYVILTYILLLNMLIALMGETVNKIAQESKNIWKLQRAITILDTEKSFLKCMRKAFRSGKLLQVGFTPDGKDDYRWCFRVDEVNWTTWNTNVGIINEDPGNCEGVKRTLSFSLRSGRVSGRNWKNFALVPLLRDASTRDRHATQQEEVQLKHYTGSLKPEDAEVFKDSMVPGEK
How it was run: (§2)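 HEK293 transiently transfected with rat TRPV1, imaged 48 h later in HEPES-buffered extracellular solution (1.8 mM CaCl2) after 1 µM FURA-2AM loading. 340/380 nm excitation ratio at 510 nm, sampled at 0.5 Hz. Compound applied at several concentrations, then 10 µM capsaicin after washout to mark transfected cells. Peak minus baseline; each coverslip one experiment, n = 3–13; two-way ANOVA.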

[3] = molecular target: Transient receptor potential cation channel subfamily V member 1 (Rattus norvegicus, UniProt O35433); experiment: as §1; format: cell-based; how it was run: as §2
Transient receptor potential cation channel subfamily V member 1, sequence (O35433 whole entry): as above

HUVEC [4] = experiment: Protection against cold inflicted injury in HUVEC assessed as 25 to 100 uM pretreated for 2 hrs followed by washout and subsequent incubation for 20 hrs at 4 degC by LDH assay; format: functional, cell-based; details: Homo sapiens, dose 25-100 µM
[5] = molecular target: T1, Nuclear factor erythroid 2-related factor 2 (Homo sapiens) (UniProt Q16236); experiment: Activation of NRF2 in HUVEC assessed as induction of HO1 expression at lower concentration measured after overnight incubation by Western blot analysis; format: tissue-based
T1 sequence (whole entry): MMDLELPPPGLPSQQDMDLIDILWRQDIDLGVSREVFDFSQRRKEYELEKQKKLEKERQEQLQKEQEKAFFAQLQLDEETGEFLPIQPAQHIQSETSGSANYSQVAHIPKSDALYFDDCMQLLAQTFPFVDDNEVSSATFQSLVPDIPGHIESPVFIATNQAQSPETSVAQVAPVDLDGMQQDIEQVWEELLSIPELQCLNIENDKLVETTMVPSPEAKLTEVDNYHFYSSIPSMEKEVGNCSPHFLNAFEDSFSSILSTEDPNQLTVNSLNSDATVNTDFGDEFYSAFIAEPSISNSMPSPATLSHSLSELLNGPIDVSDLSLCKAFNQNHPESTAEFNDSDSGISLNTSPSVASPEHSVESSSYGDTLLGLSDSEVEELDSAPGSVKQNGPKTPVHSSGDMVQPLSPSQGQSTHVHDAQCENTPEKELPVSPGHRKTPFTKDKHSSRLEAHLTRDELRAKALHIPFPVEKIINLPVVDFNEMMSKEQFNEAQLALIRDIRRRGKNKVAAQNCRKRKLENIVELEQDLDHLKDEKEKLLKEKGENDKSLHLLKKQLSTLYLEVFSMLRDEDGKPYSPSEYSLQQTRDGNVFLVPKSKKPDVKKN
How it was run: (§3)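 Primary HUVEC (from fresh umbilical cord, endothelial growth medium with 2% FBS, used at 80–90% confluence) treated with compound; VCAM-1 read-out under TNFα stimulation. Lysates in Triton/deoxycholate buffer; 15 µg protein resolved on 10% SDS-PAGE, semidry-blotted to PVDF, probed overnight at 4 °C for VCAM-1 or HO-1, visualized by ECL. Blots stripped and reprobed for β-actin as loading control.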

[6] = molecular target: T2, Catechol O-methyltransferase (Homo sapiens, UniProt P21964); experiment: Substrate activity at COMT (unknown origin) assessed as N-(2-Fluoro-4,5-dimethoxyphenethyl)octanamide formation in presence of cofactor SAM at 180 mins by HPLC analysis; format: ADME; details: 3 h
T2 sequence (P21964 whole entry): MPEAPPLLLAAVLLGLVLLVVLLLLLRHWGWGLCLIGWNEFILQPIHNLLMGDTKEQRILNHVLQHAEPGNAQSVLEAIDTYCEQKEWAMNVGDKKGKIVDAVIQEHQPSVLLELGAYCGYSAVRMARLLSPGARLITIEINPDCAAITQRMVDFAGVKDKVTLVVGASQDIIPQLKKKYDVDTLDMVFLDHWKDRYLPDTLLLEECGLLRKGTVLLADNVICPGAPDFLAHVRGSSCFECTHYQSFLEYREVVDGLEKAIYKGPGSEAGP
How it was run: (§4)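 COMT reaction for lipophilic substrates: Tris buffer pH 8.0 with MgCl2 and dithiothreitol, 10 µL Tween20, 300 nmol SAM, 300 nmol substrate (from 100 mM ethanol stock), 75 units COMT in 1% BSA, 37 °C for 2–4 h. Cooled on ice, centrifuged, CHCl3-extracted, residue in 1:1 MeCN/water analysed by HPLC against methylated references.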

[7] = molecular target: T1, Nuclear factor erythroid 2-related factor 2 (Homo sapiens); experiment: Activation of NRF2 in HUVEC assessed as induction of HO1 expression at higher concentration measured after overnight incubation by Western blot analysis; format: tissue-based; details: filed as activator; how it was run: as §3
HUVEC [8] = experiment: Antiinflammatory activity in HUVEC assessed as inhibition of TNFalpha-stimulated VCAM1 expression at higher concentration measured after overnight incubation by Western blot analysis; format: functional, cell-based; details: Homo sapiens; how it was run: as §3
HUVEC [9] = experiment: Antiinflammatory activity in HUVEC assessed as inhibition of TNFalpha-stimulated VCAM1 expression at lower concentration measured after overnight incubation by Western blot analysis; format: functional, cell-based; details: Homo sapiens; how it was run: as §3
[10] = Drug distribution in Lewis rat liver assessed as standard uptake value at 4.8 to 13.2 MBq measured at 8 min by PET imaging analysis; format: ADME, tissue-based; details: in vivo, dose 4.8-13.2 MBq
[11] = Lipophilicity, log D of compound in n-octanol and phosphate buffered saline at pH 7.5 by shake flask method; format: physicochemical
How it was run: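 Shake-flask partition of the 18F tracer between n-octanol and PBS at pH 7.5, following OECD guideline; n = 3.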

[12] = Drug distribution in Lewis rat kidney assessed as standard uptake value at 4.8 to 13.2 MBq observed between 5 to 10 mins by PET imaging analysis; format: ADME, tissue-based; details: in vivo, dose lower 4.8 MBq, time lower 5 min, dose upper 13.2 MBq, time upper 10 min
[13] = Drug distribution in Lewis rat bladder at 4.8 to 13.2 MBq measured within 30 mins by PET imaging; format: ADME, tissue-based, Urinary bladder; details: in vivo, 0.5 h, dose 4.8-13.2 MBq
[14] = Drug distribution in Lewis rat bladder assessed as standard uptake value at 4.8 to 13.2 MBq measured after 120 mins; format: ADME, tissue-based, Urinary bladder; details: in vivo, 2 h, dose 4.8-13.2 MBq
[15] = Drug distribution in Lewis rat bone assessed as standard uptake value at 4.8 to 13.2 MBq measured after 120 mins; format: ADME, tissue-based, Bone element; details: in vivo, 2 h, dose 4.8-13.2 MBq
[16] = Metabolic stability of compound in rat plasma assessed as radiochemical purity measured after 120 mins by radio-HPLC analysis; format: ADME, cell-free; details: read-out: Stabilty
How it was run: (§5)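 18F tracer in PBS/3% EtOH (100 µL) shaken with rat plasma (200 µL) at 37 °C for 120 min. Samples at 30, 60, 120 min deproteinized with equal volume acetonitrile at 0 °C; supernatant analysed by radio-TLC and radio-HPLC for radiochemical purity and recovery.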

[17] = Drug uptake in human HUVEC lysate extracts assessed as retention time incubated for 120 mins by HPLC analysis; format: ADME, subcellular; details: 2 h
How it was run: (§6)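 HUVEC incubated with ~450 kBq 18F tracer per well in 1 mL medium at 37 °C, normal atmosphere, for up to 120 min. Supernatant collected, cells washed 3× with PBS, lysed and scraped for gamma counting; associated activity expressed as % of applied dose. Lysate extracts analysed by radio-HPLC; three independent experiments, mean ± SD.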

[18] = Drug transport in HUVEC assessed as cell association incubated for 120 mins by HPLC analysis; format: ADME, tissue-based; details: human, 2 h, in the assay text read “by gamma counting” for “by HPLC analysis”; how it was run: as §6
[19] = Drug accumulation in Lewis rat bone at 4.8 to 13.2 MBq measured after 60 mins by PET imaging analysis; format: ADME, tissue-based, Bone element; details: in vivo, 1 h, dose 4.8-13.2 MBq
[20] = Metabolic stability of compound in rat plasma assessed as compound recovery rate measured after 120 mins by radio-HPLC analysis; format: ADME, cell-free; details: read-out: Drug recovery; how it was run: as §5
[21] = molecular target: T2, Catechol O-methyltransferase; experiment: Substrate activity at COMT (unknown origin) assessed as N-(4-Hydroxy-3-methoxyphenethyl)octanamide formation in presence of cofactor SAM at 180 mins by HPLC analysis; format: ADME; details: 3 h; how it was run: as §4

EC50 [1]: 32.6 µM
Activity [2]: Dose-dependent effect
EC50 [3]: 45.9 µM
Activity [5]: inactive
Drug metabolism [6]: Metabolite_Detected
Activity [7]: Active
Structure (SMILES): CCCCCCCC(=O)NCCc1cc(O)c(O)cc1F
Activity (HUVEC [4]): Active
Activity (HUVEC [8]): Active
Activity (HUVEC [9]): inactive

SUV [10]: 21 g/mL
logD [11]: 3.35
SUV [12]: 8 g/mL
Drug uptake [13]: Active
SUV [14]: 38.5 g/mL
SUV [15]: 9.8 g/mL
remaining at 2 h [16]: ≥ 98%
Retention_time [17]: 4.07 min
Drug transport [18]: 0.14 %ID
Drug uptake [19]: Active
remaining at 2 h [20]: 77%
Structure (SMILES): CCCCCCCC(=O)NCCc1cc(O)c(O)cc1[18F]

EC50 [1]: 12.1 µM
Activity [2]: Dose-dependent effect
EC50 [3]: 7.1 µM
Drug metabolism [21]: Metabolite_Detected
Activity [7]: Active
Structure (SMILES): CCCCCCCC(=O)NCCc1ccc(O)c(O)c1
Activity (HUVEC [4]): Active
Activity (HUVEC [8]): Active
